High-throughput results (PubChem BioAssay)
HNF4A DNA FP = change in binding of human HNF4 alpha to DNA. P41235. HNF4a-FITC DNA binding, fluorescence polarization, 1 h. activity change, % at 10 µM. actives 0.3% (n = 360,000). AID 1224865; in the data active means activity change above about 30%, passing the limit was not always enough
CSN inh = CSN deneddylation inhibition | Q92905 | Purified CSN, SCF-Nedd8-OG deneddylation, fluorescence polarization | inhibition, % at 12.5 µM | actives 0.38% (n = 360,000);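 active means pattern-corrected inhibition above about 35%, with an unprinted fluorescence ratio check between 0.5 and 1.5, limit read from the data, passing the limit was not always enough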;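 further: 0% = enzyme with substrate and 100% = substrate without enzyme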
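Assay system: purified human Csn5 enzyme expressed in HEK293T cells; measure: % inhibition; also added: SCFSkp2-Nedd8OG substrate at 10 nM final; technique: fluorescence polarization; times: reaction 90 min, room temperature; medium: Tris buffer pH 7.5, NaCl, DTT, Tween-20, trehalose, ovalbumin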
CRFBP-R2 agonist = agonists of human CRF-binding protein/CRF-R2 receptor complex; HEK293 CRF-R2/CRF-BP, calcium dye fluorescence (FLIPR); percent of saturating CRF peptide response; activation, % at 13.2 µM; actives 0.46% (n = 350,000); AID 588473;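 active means activation of at least 50%, plus an integration ratio under a set limit after plate pattern correction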;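 further: plate controls were neutral control wells without compound for no effect and CRF at EC100 for full effect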
TPT1 inhibitor = inhibitors of Candida albicans tRNA 2'-phosphotransferase TPT1; actives 0.81% (n = 300,000); recombinant caTPT1, FP RNA substrate dephosphorylation; AID 1962; inhibition, % at 5 µM;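 active means inhibition above the mean of all tested compounds plus 3 SD, set per screening campaign, cut at about 24% in these data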;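 further: plate controls were DMSO alone for no effect and ferristatin control at 100 nM for full effect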
Rpn11 inh = Rpn11 (human) deubiquitinase inhibition; O00487; human 26S proteasome, Ub4-pepOG fluorescence polarization; 20S core pre-blocked with epoxomicin; calls only at 20 µM; actives 0.59% (n = 360,000); AID 588493;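 active means inhibition at 20 µM, scaled to each plate's controls, above about 33%, limit read from the data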
CRFR2-BP antag = blocks CRF-induced signaling of the CRF-BP/CRF-R2 complex; HEK293 CRF-R2/CRF-BP, CRF-induced calcium fluorescence; inhibition, % at 11.8 µM; actives 0.59% (n = 350,000); AID 588475;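 active means inhibition of the ligand-induced calcium signal above about 50% at the single tested concentration, limit read from the data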
Rpn11 inh conf = confirmation of human proteasome Rpn11 inhibitors | shares compounds with Rpn11 inh | purified human 26S proteasome, Ub4-pepOG fluorescence polarization; proteasome pretreated with epoxomicin | inhibition, % at 20 µM | actives 29% (n = 1,900)
MMP-2 counter = counter-screen for RPN11 inhibitors: inhibition of human MMP-2; inhibition, % at 20 µM; recombinant MMP-2, FRET peptide cleavage fluorescence; AID 602330; shares compounds with Rpn11 inh; actives 4% (n = 1,900);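 further: human MMP-2 activated beforehand with APMA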
Target sequence (P08253 whole entry, looked up): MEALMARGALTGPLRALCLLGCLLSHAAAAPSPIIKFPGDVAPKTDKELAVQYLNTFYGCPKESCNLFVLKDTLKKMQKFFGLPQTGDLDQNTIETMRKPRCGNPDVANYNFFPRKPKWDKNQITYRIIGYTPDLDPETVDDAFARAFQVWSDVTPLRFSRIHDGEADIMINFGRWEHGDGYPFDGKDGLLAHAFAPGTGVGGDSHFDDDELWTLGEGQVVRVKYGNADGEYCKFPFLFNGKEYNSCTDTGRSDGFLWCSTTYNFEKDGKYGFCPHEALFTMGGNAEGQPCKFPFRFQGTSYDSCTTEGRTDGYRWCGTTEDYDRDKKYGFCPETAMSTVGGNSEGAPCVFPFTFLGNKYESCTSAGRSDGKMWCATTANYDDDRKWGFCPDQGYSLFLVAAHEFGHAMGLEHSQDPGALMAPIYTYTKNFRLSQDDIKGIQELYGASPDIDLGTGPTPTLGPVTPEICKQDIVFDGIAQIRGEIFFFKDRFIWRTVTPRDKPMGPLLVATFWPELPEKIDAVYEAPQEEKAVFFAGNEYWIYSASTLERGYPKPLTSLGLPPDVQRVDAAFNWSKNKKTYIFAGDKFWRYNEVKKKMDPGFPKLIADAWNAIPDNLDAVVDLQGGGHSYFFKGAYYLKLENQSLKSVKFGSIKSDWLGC
Thrombin FP = thrombin (bovine) inhibition counter-screen; bovine thrombin cleavage of Ub4-pepOG, fluorescence polarization; actives 13% (n = 1,900); inhibition, % at 20 µM; AID 602333; shares compounds with Rpn11 inh;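 active means mean inhibition at least 40% at 20 µM, or signal 3 deviations below plate average, so some actives read negative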;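 further: plate controls were thrombin with DMSO for no effect and buffer wells lacking thrombin for full effect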
* hit, by the source's call; i = inactive; nt = no result shown; + = active, no number. Hits are enriched below; roughly 2.3% of the tested compounds scored in any of these assays. Unless noted, no stated cut-off is given here; in the data, active means inhibition above about 40%; inactive means the rest.

SMILES	HNF4A DNA FP	CSN inh	CRFBP-R2 agonist	TPT1 inhibitor	Rpn11 inh	CRFR2-BP antag	Rpn11 inh conf	MMP-2 counter	Thrombin FP
N#Cc1cc2ccccc2nc1SCc1cccnc1	3	4	-2	0	i	5	nt	nt	nt
Cc1c(NC(=O)NC(=O)c2ccc(F)cc2)c(=O)n(-c2ccccc2)n1C	-2	-3	-1	0	i	-3	nt	nt	nt
Oc1cccc2c(NC(=S)Nc3ccc(OC(F)F)cc3)cccc12	1	15	2	-5	i	-69	nt	nt	nt
CCC1CSC(Nc2ccc(C(=O)/C=C/c3ccc(Oc4ccccc4)cc3)cc2)=N1 (stereo unspecified)	5	4	-1	4	i	38	nt	nt	nt
CCOc1ccc(/C=C2/SC(=S)N(C(C(=O)O)c3ccccc3)C2=O)cc1OCC (stereo unspecified)	4	1	10	nt	i	39	nt	nt	nt
COc1ccc(CN2CCN(C(=O)CCC(=O)Nc3nnc(CC(C)C)s3)CC2)cc1F	0	1	4	1	i	-14	nt	nt	nt
COc1ccccc1NC(=O)Cn1c(C)nc2c(sc(=S)n2Cc2ccco2)c1=O	3	0	2	-1	+	4	7	-37	1
CCc1nc2oc3cc(OC)ccc3c(=O)c2c(=O)n1Cc1ccco1	17	13	0	0	+	0	-8	6	19
O=C1NC(=Nc2cccc(O)c2)S/C1=C\c1cccc([N+](=O)[O-])c1	-1	1	0	-1	i	7	nt	nt	nt
COc1ccc(/C=C/C(=O)Nc2ccc(OC)cc2[N+](=O)[O-])cc1	11	10	0	3	+	-13	39	-20	14
CCC(=O)NCCC(c1ccco1)c1ccccc1OC (stereo unspecified)	3	2	1	6	i	-17	nt	nt	nt
CC(=O)N(CCCN1CCOCC1)Cc1ccncc1	18	1	-1	-2	+	18	-6	0	-10
O=C(C[C@H]1C[C@H](C(=O)N2CCCCC2)[C@@]2(CCc3ccccc3)c3[nH]c4cc(-c5ccco5)ccc4c3CCN2C1=O)NCCN1CCOCC1	17	12	3	nt	+	1	1	3	-2
CNc1ccc(Br)cc(C(=O)/C=C/c2cccc(Cl)c2Cl)c1=O	20	27	-1	nt	i	-21	nt	nt	nt
Cc1ccc(S(=O)(=O)N2CCCC2C(=O)Nc2nc3ccccc3s2)cc1 (stereo unspecified)	-21	-2	1	4	+	-56	-14	0	-19
Cn1ncc(Cl)c1C(=O)Nc1cc(C(F)(F)F)ccc1F	-2	-5	0	3	+	4	-5	-49	-11
CC(C)(C)c1nc2ccccc2c2nnc(SCC(=O)Nc3nc4ccccc4s3)n12	1	6	2	2	+	3	81*	-1	-2
Cc1ccc(CCNC(=O)c2coc3nc4ccccc4nc23)cc1	12	3	7	14	+	-16	30	-30	-33
CCc1ccc(C(=O)COC(=O)c2ccc(-c3nnc(-c4ccccc4)o3)cc2)cc1	-4	1	12	-2	+	-15	8	5	-13
COc1ccc(-c2ccc3c(c2)S(=O)(=O)c2cccc(C(=O)N4CCN(c5c(Cl)cncc5Cl)CC4)c2C3=O)cc1OC	42*	21	9	nt	+	-5	43*	-13	17
Cn1c(NC(=O)/C=C/c2ccccc2)cc(=O)n(C)c1=O	0	5	0	0	i	10	nt	nt	nt
O=C(Nc1ccccc1-c1nc2ccccc2[nH]1)c1ccc(S(=O)(=O)N2CCCCC2)cc1	-1	5	-2	nt	i	0	nt	nt	nt
CC(=O)c1ccc(NC(=O)c2ccc(COc3ccccc3[N+](=O)[O-])o2)cc1	0	-4	-3	4	+	23	7	-3	-29
COCCNC(=O)c1onc(CSc2ccc(F)c(F)c2)c1C(=O)NCCOC	4	6	-1	-2	i	14	nt	nt	nt
CC(=O)c1ccc(Oc2ccc(C(C)=O)cc2)cc1	0	1	7	1	i	10	nt	nt	nt
SMILES	HNF4A DNA FP	CSN inh	CRFBP-R2 agonist	TPT1 inhibitor	Rpn11 inh	CRFR2-BP antag	Rpn11 inh conf	MMP-2 counter	Thrombin FP
O=c1c(Cl)c(N/N=C/c2ccc(Br)cc2)cnn1-c1ccccc1	12	19	0	-3	+	-7	47*	-26	13
O=C(NC(=S)Nc1ccc2oc(=O)ccc2c1)c1cc2ccccc2o1	-9	2	0	1	+	14	1	24	3
CC(=O)Nc1cc(-c2ccccc2CN(C)C)cn2c(-c3ccc(C(C)=O)cc3)cnc12	-1	-7	nt	nt	i	nt	nt	nt	nt
CCCc1c(C(=O)N/N=C(/C)c2ccncc2)nnn1-c1nonc1N	1	-3	1	2	i	4	nt	nt	nt
Oc1oc(-c2ccccc2)nc1C=Nc1ccccc1	2	1	-1	3	i	1	nt	nt	nt
COc1ccc(/C=c2/sc3n(c2=O)C(c2ccccc2OC)C2=C(N=3)c3ccccc3CC2)cc1O (stereo unspecified)	20	8	5	18	+	5	25	23	0
CC(=O)N1N=C2c3ccccc3CCC2C1c1ccc(F)cc1 (stereo unspecified)	-1	-3	0	3	i	-18	nt	nt	nt
COc1ccc(C2=NC(=O)NC2c2ccc(OC)cc2)cc1 (stereo unspecified)	3	3	0	-2	+	-20	9	-14	-6
Cc1ccc(-n2c(=O)cc(N3CCCCCC3)[nH]c2=O)cc1	0	5	1	-2	i	-5	nt	nt	nt
O=c1cc(-c2ccncc2)oc2c1ccc1ccccc12	-3	9	-1	3	i	-5	nt	nt	nt
O=C(COc1ccc(/C=N/NC(=O)c2cc3ccccc3o2)cc1Cl)Nc1ccccc1	45*	120*	-1	0	+	34	0	-62	-12
Cc1ccc(C(=O)CSc2nc3cc(S(=O)(=O)N4CCOCC4)ccc3o2)cc1	1	0	0	2	i	6	nt	nt	nt
COc1cc(-c2cc(C(=O)Nc3c(Cl)cc(Cl)cc3Cl)c3ccccc3n2)cc(OC)c1OC	-2	-6	-2	1	i	18	nt	nt	nt
